A selection: hits, their analogues and other compounds. The true share with any hit is near 4.8%.
ALR inh – inhibitors of human sulfhydryl oxidase ALR | P55789 | 290,000 tested, 3.8% active | purified ALR, DTT oxidation, H2O2 HRP-luminol luminescence | AID 485317 | inhibition, % (test concentration not listed);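 active means mean replicate inhibition above about 79%, with every replicate also reaching it, limit read from the data; inconclusive means only one of the two criteria met; inactive means mean below limit and not every replicate reaching it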
Target sequence (P55789 whole entry, looked up): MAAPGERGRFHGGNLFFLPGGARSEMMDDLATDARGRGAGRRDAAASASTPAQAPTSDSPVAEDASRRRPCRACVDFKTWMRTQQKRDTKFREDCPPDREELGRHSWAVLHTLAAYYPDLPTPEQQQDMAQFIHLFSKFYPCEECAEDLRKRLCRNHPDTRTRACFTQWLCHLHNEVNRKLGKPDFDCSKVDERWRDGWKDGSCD
Calb FLC – affects C. albicans growth with fluconazole; C. albicans CaCi-2 (fluconazole-resistant clinical isolate) + fluconazole, Alamar Blue growth, 48 h; growth inhibition, % (concentration not given with the values); 300,000 tested, 0.57% active; AID 1979;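 active means growth inhibition above about 58% in most replicates, limit read from the data, passing the limit was not always enough; inconclusive means exactly half the replicates above a set limit; inactive means most replicates below a set limit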;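 further: all wells also contain fluconazole at 8 µg/ml as a sub-toxic cotreatment; 0% = median of DMSO wells and 100% = median of geldanamycin control wells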
NALP1 yeast inh – NALP1 inhibition; 280,000 tested, 0.61% active; inhibition, % at 10 µM; S. cerevisiae NALP1/ASC/caspase-1 growth, X-gal OD620, 72 h; in the data active means inhibition mostly above about 24%, no sharp cut-off; inactive means mostly below about 32%
UCH37 inh – blocks the human deubiquitinase UCH37 | Q9Y5K5 | purified proteasome/UCH37, Ub-AMC cleavage fluorescence | inhibition, % (no concentration beside the values) | 330,000 tested, 0.33% active | AID 588478;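 active means mean inhibition over replicate wells above about 20%, limit read from the data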;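 further: 0% = compound-free wells with enzyme and 100% = wells lacking proteasome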
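Material: human UCH37 enzyme supplied as purified proteasome complex / Amount: 0.15 nM proteasome as dispensed / Buffer or medium: pH 7.4 Tris-HCl (50 mM) with ovalbumin, ATP-MgCl2, DTT / Times: preincubation 30 min, reaction 25 min, room temperature / Technique: AMC fluorescence from Ub-AMC cleavage, excitation 355 nm, emission 460 nm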
NALP3 yeast inh – inhibitors of NALP3 inflammasome in yeast | Yeast reconstituted NLRP3/ASC/caspase-1, beta-gal luminescence, 24 h | inhibition, % at 10 µM | 330,000 tested, 0.39% active;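 active means inhibition of 50% or more; inactive means inhibition below 50%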;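 further: plate controls were induced DMSO wells for no effect and uninduced yeast grown without galactose for full effect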
ATG4B inhibitor – ATG4B (human) cysteine protease inhibition; AID 504462; Q9Y4P1; inhibition, % at 8.33 µM; 340,000 tested, 0.51% active; ATG4B cleavage of LC3-PLA2, NBD-HPC fluorescence, 1 h; in the data active means inhibition above about 40%
Target sequence (Q9Y4P1 whole entry, looked up): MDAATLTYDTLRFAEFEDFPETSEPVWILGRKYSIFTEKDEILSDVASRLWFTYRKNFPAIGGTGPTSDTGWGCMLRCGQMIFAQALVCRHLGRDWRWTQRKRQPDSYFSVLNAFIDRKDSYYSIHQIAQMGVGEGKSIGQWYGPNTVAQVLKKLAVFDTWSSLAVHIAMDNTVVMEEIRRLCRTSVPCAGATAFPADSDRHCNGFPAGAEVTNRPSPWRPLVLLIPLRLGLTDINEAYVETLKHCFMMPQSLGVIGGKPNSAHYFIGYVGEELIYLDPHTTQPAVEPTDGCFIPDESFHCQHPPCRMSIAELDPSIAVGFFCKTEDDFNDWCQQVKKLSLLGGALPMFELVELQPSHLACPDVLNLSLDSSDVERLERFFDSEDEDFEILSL
ATG4B conf – confirmation of human ATG4B inhibitors. inhibition, % at 8.33 µM. ATG4B protease fluorescent substrate cleavage assay. 320 tested, 92% active. shares compounds with ATG4B inhibitor. AID 504757; in the data active means inhibition above about 39%
PLA2 counter – inhibits human PLA2, flagging false ATG4B inhibitors; 1,600 tested, 66% active; AID 588402; shares compounds with ATG4B inhibitor; purified PLA2, NBD-C6-HPC fluorescence, 45 min; inhibition, % at 8.33 µM; in the data active means inhibition above about 50%
* marks the source's active call; other numbers are inactive results; ? = inconclusive; nt = no result shown.

SMILES	ALR inh	Calb FLC	NALP1 yeast inh	UCH37 inh	NALP3 yeast inh	ATG4B inhibitor	PLA2 counter	others
COC(=O)CCC(=O)OC1(C)C(=O)C2=COC(c3ccc(OC)cc3)=CC2=C(Br)C1=O (configuration not stated)	20.4	1.3	-18.2	2.9	20.7	51.0*	56.6*
Cc1ccc(Nc2cc(C)nn2-c2nc(C)cc(C)n2)cc1	14.0	5.6	14.7	3.6	35.5	-2.0	nt
CCCn1c(=O)c(C(=O)NN=Cc2ccccc2F)c(O)c2ccccc21	nt	nt	nt	0.9	nt	nt	nt
O=S(=O)(c1ccc2c(c1)C(O)c1ccccc1CC2)C(F)(F)F (configuration not stated)	5.2	nt	nt	2.2	23.9	40.1*	59.8*
S=C(NCc1cccc(Cl)c1)NC1CCCCC1	-1.9	-4.6	24.9	2.2	21.3	59.2*	64.0*
Cc1sc(NC(=O)c2c(F)cccc2F)nc1-c1ccccc1	-4.6	-0.2	37.1	-2.5	35.2	53.4*	66.8*
O=c1c2ccccc2nc(SCc2cn3ccsc3n2)n1-c1ccccc1F	37.3	-7.4	15.4	4.9	14.1	65.6*	71.9*
Cc1ccc(NC2CCCN(C(=O)c3ccc(-n4ccnc4)cc3)C2)cc1C (configuration not stated)	61.7	-3.8	5.8	4.5	-3.1	-1.7	nt
CC(C)(C)c1ccc(C(=O)NNC(=O)c2ccc(Cl)cc2)cc1	nt	1.1	20.4	2.4	40.9	-8.9	nt
Cc1ccc(C2=Nc3ccc(Br)cc3C(c3ccncc3)=NN2)cc1	3.3	-10.0	25.0	4.6	24.8	43.9*	49.2
CC1CC1c1ccc(/C=C(\C#N)C(=O)Nc2ccccc2Cl)o1 (configuration not stated)	nt	-0.4	9.2	-3.3	5.2	41.3*	50.6*
O=C(Cn1cccc1C(=O)c1ccccc1)NCCC1=CCCCC1	6.7	17.7	1.3	5.4	9.9	43.3*	42.4	ATG4B conf=61.7*
O=C(NCCSCc1ccco1)Nc1cc(Cl)cc(Cl)c1	89.3*	-1.2	nt	3.7	15.2	46.2*	62.0*
CCCCn1c(=O)c2ccccc2c2ccccc2c1=O	-4.1	nt	14.4	3.5	-17.9	63.9*	75.0*
NNc1nc2sc3c(c2c(=O)n1-c1ccccc1)CCCC3	13.0	0.1	2.4	2.0	14.9	7.0	nt
N#CCC(=O)NN=Cc1ccc(SCC(=O)Nc2ccccc2)o1	nt	nt	nt	1.5	nt	nt	nt
CCOC(=O)c1c(/N=C/C2=C(O)CC(C)(C)CC2=O)sc(C)c1C	6.1	1.7	29.0	nt	17.4	62.4*	16.0	ATG4B conf=68.9*
N#C/C(=C/c1ccc(N2CCCCC2)o1)C(=O)Nc1ccc(Cl)cc1	-1.3	-0.2	29.5	0.0	20.4	7.6	nt
CC(C)NC(=O)NC(=O)CSc1nnc(COc2ccccc2F)n1C(C)C1CC2CCC1C2 (configuration not stated)	nt	17.1	15.4	-0.3	7.4	42.2*	43.5
O=C(Nc1cccc(Cl)c1N1CCCC1)c1ccc(Br)o1	43.7	4.4	12.1	1.9	19.0	56.1*	56.0*
CCc1ccc(S(=O)(=O)/N=C2/C=C(Sc3ncn[nH]3)C(=O)c3ccccc32)cc1	-56.8	nt	59.0	nt	nt	14.9	nt
Cc1cc(N2CCN(c3ccccc3)CC2)nc(NCc2ccccc2)n1	45.3	nt	6.8	3.6	29.4	3.5	nt
COc1ccc2[nH]cc(C=NNS(=O)(=O)c3ccc(C)cc3)c2c1	nt	nt	nt	6.4	nt	nt	nt
O=C(COc1ccc(Br)cc1)NN=C1SCC(=O)N1Cc1ccco1	nt	nt	nt	-0.4	nt	nt	nt
CCN(CC)C(=O)CSc1nnc([C@@H](N)Cc2ccccc2)o1	-7.0	0.4	-8.4	1.9	1.5	4.6	nt
SMILES	ALR inh	Calb FLC	NALP1 yeast inh	UCH37 inh	NALP3 yeast inh	ATG4B inhibitor	PLA2 counter	others
O=C(NN=Cc1ccc(O)c([N+](=O)[O-])c1)C(O)(c1ccccc1)c1ccccc1	nt	nt	nt	12.8	nt	nt	nt
CCCC(=O)NC(=S)Nc1cccc(Cl)c1N1CCCCC1	0.9	-9.2	nt	0.4	-30.3	41.1*	36.9	ATG4B conf=56.0*
CC1CCCCC1NC(=O)CON=Cc1ccccc1OC(F)F (configuration not stated)	nt	nt	nt	2.9	nt	nt	nt
COc1ccc(N2CCN(C(c3cccs3)C(C)NC(=O)C(=O)N3CCOCC3)CC2)cc1 (configuration not stated)	?	-6.2	-7.6	1.2	6.5	14.6	nt
O=C(CSc1nnc(COc2ccccc2)n1-c1ccccc1)c1cccs1	27.8	16.2	2.8	1.3	16.5	54.1*	54.6*
CC(=O)c1ccc(N2CCN(C(=O)Nc3ccc(C)cc3)CC2)cc1	-23.5	-2.7	17.2	-5.7	13.4	-7.3	nt
Cc1ccccc1-c1nc(CS(=O)(=O)CC(=O)NCc2ccc(F)cc2)c(C)o1	-17.3	-1.3	14.5	0.3	15.7	21.9	nt
CC1=CCC(C(=O)O)(C(=O)NN=Cc2cccs2)C(c2ccc([N+](=O)[O-])cc2)C1 (configuration not stated)	nt	nt	nt	3.1	nt	nt	nt
CC(CC(=O)NC(C)c1ccccc1)=NNC(N)=S (configuration not stated)	nt	nt	nt	1.7	nt	nt	nt
COc1ccc(C=NNc2ccc(S(=O)(=O)Nc3ccccc3C(=O)O)cc2[N+](=O)[O-])c(OC)c1	43.4	nt	nt	31.5*	19.4	47.8*	49.1
CC1CCCC(C)N1N=Cc1ccccc1OC(F)F (configuration not stated)	nt	nt	nt	1.8	nt	nt	nt
C/C=C/c1ccc(OCCOc2cc(C=O)ccc2OC)c(OC)c1	-4.1	5.8	42.2	-0.3	23.1	46.8*	48.2
O=C1NC(=O)C(Nc2cccc3ccccc23)S1 (configuration not stated)	47.5	30.0	4.2	-5.4	13.0	24.2	nt
CCc1ccc2c(c1)C(c1ccncc1)=NNC(c1ccccc1)=N2	47.2	-24.6	0.1	2.8	1.6	47.8*	58.5*
O=C(Cc1cccc2ccccc12)NN=Cc1ccc2cccc(O)c2n1	nt	nt	nt	3.8	nt	nt	nt
COC1=C/C(=C/c2c(N)n3nc(-c4ccc(C)cc4)sc3nc2=O)C=CC1=O	nt	nt	-13.8	7.0	nt	27.9	nt
Cc1csc(NC(=O)c2cc3c(C)nn(Cc4ccccc4Cl)c3s2)n1	nt	-6.7	23.0	-38.0	-3.1	66.1*	58.0*
CCOC(=O)C1=C(CC)Nc2ccccc2N=C1NC(=O)c1ccc(S(=O)(=O)N2CCCC2)cc1	-13.3	7.8	-5.3	-0.5	-0.7	-7.8	nt
Cc1c(Cl)cccc1NC(=S)NCCc1ccc(C(F)(F)F)cc1	nt	-8.2	4.4	0.2	13.8	88.5*	93.9*

Compound activity: PubChem, several laboratories
